# In ChEMBL document CHEMBL1955756, “Design and synthesis of novel sulfonamide-containing bradykinin hB(2) receptor antagonists. Synthesis and structure-relationships of α,α-tetrahydropyranylglycine” (Bioorg Med Chem, 2012):
# Active and inactive are the calls of the source. The calls are words filed in the database; no cut-off is given here.
# Tests used:
# B2 bradykinin receptor [1] = biological target: T1, B2 bradykinin receptor (Homo sapiens, UniProt P30411); assay: Displacement of [3H]-Bradykinin from human bradykinin B2 receptor expressed in CHO cells membrane after 60 mins by scintillation counting; type: cell membranes
# T1 sequence (P30411 whole entry): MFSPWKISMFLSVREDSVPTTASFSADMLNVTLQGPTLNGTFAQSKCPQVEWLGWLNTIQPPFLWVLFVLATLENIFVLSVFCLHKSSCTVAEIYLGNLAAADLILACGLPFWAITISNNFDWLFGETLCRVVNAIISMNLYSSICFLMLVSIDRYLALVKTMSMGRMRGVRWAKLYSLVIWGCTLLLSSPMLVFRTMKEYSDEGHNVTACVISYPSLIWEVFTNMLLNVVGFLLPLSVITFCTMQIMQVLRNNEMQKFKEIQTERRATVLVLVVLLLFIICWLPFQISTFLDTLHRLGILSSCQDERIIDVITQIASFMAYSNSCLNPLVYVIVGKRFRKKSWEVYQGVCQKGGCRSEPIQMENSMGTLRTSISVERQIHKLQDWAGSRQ
# B1 bradykinin receptor = biological target: T2, B1 bradykinin receptor (Homo sapiens, UniProt P46663); assay: Displacement of [3H][desArg9]Lys-Bradykinin from human bradykinin B1 receptor expressed in CHO cells; type: cell-based
# T2 sequence (P46663 whole entry): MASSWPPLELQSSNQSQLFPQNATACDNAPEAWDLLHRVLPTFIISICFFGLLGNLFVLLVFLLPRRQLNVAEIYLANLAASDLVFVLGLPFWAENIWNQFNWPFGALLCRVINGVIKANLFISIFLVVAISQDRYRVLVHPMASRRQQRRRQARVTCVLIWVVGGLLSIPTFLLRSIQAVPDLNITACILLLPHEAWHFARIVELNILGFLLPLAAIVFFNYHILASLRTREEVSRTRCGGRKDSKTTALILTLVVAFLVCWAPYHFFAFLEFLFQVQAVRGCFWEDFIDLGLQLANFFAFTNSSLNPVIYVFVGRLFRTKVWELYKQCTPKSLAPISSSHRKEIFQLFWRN
# B2 bradykinin receptor [2] = biological target: T1, B2 bradykinin receptor; assay: Antagonist activity at human bradykinin B2 receptor expressed in dhfr-deficient CHO cells assessed as inhibition of bradykinin-induced inositol monophosphate accumulation preincubated for 15 mins prior bradykinin induction measured after 40 mins by liquid scintillation spectrometry; type: functional, cell-based; conditions: read-out: pA2 (converted)
# Summary of the method: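 CHOdhfr-/hB2R cells (1.8×10^5/well) plated overnight at 37 °C, labelled 24 h with myo-[3H]inositol (1 uCi/well). Antagonist pre-incubation 15 min, then BK 1×10^-11 to 1×10^-5 M for 40 min at 37 °C in Hepes pH 7.4 buffer with 25 mM LiCl. IP1 radioactivity by liquid scintillation. Agonist curves fitted for EC50; pA2 = log(CR−1) − log[antagonist].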
# [3] = biological target: T3, B2 bradykinin receptor (Homo sapiens) (UniProt P30411); assay: (§1) Reversible antagonist activity at human bradykinin B2 receptor expressed in dhfr-deficient CHO cells assessed as inhibition of bradykinin-induced inositol monophosphate accumulation at 100 nM preincubated for 15 mins prior bradykinin induction measured after 30 mins washout by liquid scintillation spectrometry; type: functional, cell-based
# T3 sequence (whole entry): T1 sequence (P30411 whole entry)
# Summary of the method: (§2)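 Washout in the IP accumulation assay in CHO/hB2R cells: antagonist (3 µM or 100 nM) pre-incubated 15 min, with medium then fully replaced every 15 min in washed cells. BK (2 nM) added and the reaction stopped after one hour; IP formed quantified. Expressed as % inhibition of time-matched BK responses in vehicle-pre-incubated cells.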
# [4] = biological target: T3, B2 bradykinin receptor (Homo sapiens); assay: as §1, with “15” for “30”; type: functional, cell-based; summary of the method: as §2
# [5] = biological target: T3, B2 bradykinin receptor (Homo sapiens); assay: as §1, with “45” for “30”; type: functional, cell-based; summary of the method: as §2
# [6] = biological target: T3, B2 bradykinin receptor (Homo sapiens); assay: as §1, with “3 uM” for “100 nM”, “45” for “30”; type: functional, cell-based; summary of the method: as §2
# [7] = biological target: T3, B2 bradykinin receptor (Homo sapiens); assay: as §1, with “3 uM” for “100 nM”; type: functional, cell-based; summary of the method: as §2
# [8] = biological target: T3, B2 bradykinin receptor (Homo sapiens); assay: as §1, with “3 uM” for “100 nM”, “15” for “30”; type: functional, cell-based; summary of the method: as §2
# Cavia porcellus = assay: Inhibition of bradykinin-induced bronchoconstriction in anesthetized Dunkin-Hartley guinea pig at […], it 5 mins prior bradykinin-induction for every 30 mins up to 210 mins; type: functional, organism-based
# Summary of the method: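 Anaesthetized male Dunkin Hartley guinea pigs, 350–400 g. Compound given intratracheally, then repeated iv BK challenges (10 nmol/kg) with bronchoconstriction recorded.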
Ki (B2 bradykinin receptor [1]),Ki (B1 bradykinin receptor),Kb (B2 bradykinin receptor [2]),Structure (SMILES),further results
0.126 nM,> 10000 nM,0.794 nM,Cc1cc(C)c2cccc(OCc3c(Cl)ccc(S(=O)(=O)NC4(C(=O)N5CCN(C(=O)CCCCC[N+](C)(C)C)CC5)CCOCC4)c3Cl)c2n1,–
0.0631 nM,> 10000 nM,0.794 nM,Cc1cc(C)c2cccc(OCc3c(Cl)ccc(S(=O)(=O)NC4(C(=O)N5CCN(CCCCCC[N+](C)(C)C)CC5)CCOCC4)c3Cl)c2n1,–
0.2 nM,> 10000 nM,1.26 nM,Cc1cc(C)c2cccc(OCc3c(Cl)ccc(S(=O)(=O)NC4(C(=O)N5CCN(C(=O)CCCCCC[N+](C)(C)C)CC5)CCOCC4)c3Cl)c2n1,–
0.0631 nM,> 10000 nM,–,Cc1cc(C)c2cccc(OCc3c(Cl)ccc(S(=O)(=O)NC4(C(=O)N5CCN(C(=O)[C@@H](N)CCCCN(C)C)CC5)CCOCC4)c3Cl)c2n1,–
0.398 nM,> 10000 nM,5.01 nM,Cc1cc(C)c2cccc(OCc3c(Cl)ccc(S(=O)(=O)NC4(C(=O)N5CCC(C[N+](C)(C)C)CC5)CCOCC4)c3Cl)c2n1,–
0.126 nM,> 10000 nM,–,Cc1cc(C)c2cccc(OCc3c(Cl)ccc(S(=O)(=O)NC4(C(=O)N5CCN(C(=O)[C@@H](N)CCCNC(=N)N)CC5)CCOCC4)c3Cl)c2n1,–
0.0794 nM,> 10000 nM,2 nM,Cc1cc(C)c2cccc(OCc3c(Cl)ccc(S(=O)(=O)NC4(C(=O)N5CC[N+](C)(CCCC[N+](C)(C)C)CC5)CCOCC4)c3Cl)c2n1,–
0.126 nM,> 10000 nM,0.794 nM,Cc1cc(C)c2cccc(OCc3c(Cl)ccc(S(=O)(=O)NC4(C(=O)N5CCN(C(=O)CCC[N+](C)(C)C)CC5)CCOCC4)c3Cl)c2n1,–
0.0631 nM,> 10000 nM,–,Cc1cc(C)c2cccc(OCc3c(Cl)ccc(S(=O)(=O)NC4(C(=O)N5CCN(C(=O)[C@@H](N)CCCCNC(=N)N)CC5)CCOCC4)c3Cl)c2n1,–
0.0398 nM,> 10000 nM,3.16 nM,Cc1cc(C)c2cccc(OCc3c(Cl)ccc(S(=O)(=O)NC4(C(=O)N5CC[N+](C)(CCCCCC[N+](C)(C)C)CC5)CCOCC4)c3Cl)c2n1,–
0.0501 nM,> 10000 nM,2.51 nM,Cc1cc(C)c2cccc(OCc3c(Cl)ccc(S(=O)(=O)NC4(C(=O)N5CCC(CNCCCC[N+](C)(C)C)CC5)CCOCC4)c3Cl)c2n1,–
0.0794 nM,> 10000 nM,0.794 nM,Cc1cc(C)c2cccc(OCc3c(Cl)ccc(S(=O)(=O)NC4(C(=O)N5CCN(C(=O)C[N+](C)(C)C)CC5)CCOCC4)c3Cl)c2n1,–
0.794 nM,> 10000 nM,3.98 nM,Cc1cc(C)c2cccc(OCc3c(Cl)ccc(S(=O)(=O)NC4(C(=O)N5CCC(CC[N+](C)(C)C)CC5)CCOCC4)c3Cl)c2n1,–
0.631 nM,> 10000 nM,3.16 nM,Cc1cc(C)c2cccc(OCc3c(Cl)ccc(S(=O)(=O)NC4(C(=O)N5CC[N+]6(CCCC6)CC5)CCOCC4)c3Cl)c2n1,–
0.398 nM,> 10000 nM,2.63 nM,Cc1cc(C)c2cccc(OCc3c(Cl)ccc(S(=O)(=O)NC4(C(=O)N5CC[N+]6(CCCCC6)CC5)CCOCC4)c3Cl)c2n1,inhibition [3]: 9%; inhibition [4]: 72%; inhibition [5]: -0%
0.316 nM,> 10000 nM,–,Cc1cc(C)c2cccc(OCc3c(Cl)ccc(S(=O)(=O)NC4(C(=O)N5CCN(CCC[N+](C)(C)C)CC5)CCOCC4)c3Cl)c2n1,–
0.794 nM,> 10000 nM,–,Cc1cc(C)c2cccc(OCc3c(Cl)ccc(S(=O)(=O)NC4(C(=O)N5CCN(CC[N+](C)(C)C)CC5)CCOCC4)c3Cl)c2n1,–

Ki (B2 bradykinin receptor [1]),Ki (B1 bradykinin receptor),Kb (B2 bradykinin receptor [2]),Structure (SMILES),further results
0.251 nM,> 10000 nM,0.398 nM,Cc1cc(C)c2cccc(OCc3c(Cl)ccc(S(=O)(=O)NC4(C(=O)N5CCN(C(=O)[C@@H](N)CCCC[N+](C)(C)C)CC5)CCOCC4)c3Cl)c2n1,–
0.1 nM,> 10000 nM,1 nM,Cc1cc(C)c2cccc(OCc3c(Cl)ccc(S(=O)(=O)NC4(C(=O)N5CC[N+](C)(CCC[N+](C)(C)C)CC5)CCOCC4)c3Cl)c2n1,–
0.501 nM,> 10000 nM,1.58 nM,Cc1cc(C)c2cccc(OCc3c(Cl)ccc(S(=O)(=O)NC4(C(=O)N5CCC(CCC[N+](C)(C)C)CC5)CCOCC4)c3Cl)c2n1,–
0.251 nM,> 10000 nM,5.01 nM,Cc1cc(C)c2cccc(OCc3c(Cl)ccc(S(=O)(=O)NC4(C(=O)N5CC[N+]6(CC5)CC[N+](C)(C)CC6)CCOCC4)c3Cl)c2n1,–
0.251 nM,> 10000 nM,3.16 nM,Cc1cc(C)c2cccc(OCc3c(Cl)ccc(S(=O)(=O)NC4(C(=O)N5CC[N+](C)(CC[N+](C)(C)C)CC5)CCOCC4)c3Cl)c2n1,–
0.1 nM,> 10000 nM,0.398 nM,Cc1cc(C)c2cccc(OCc3c(Cl)ccc(S(=O)(=O)NC4(C(=O)N5CCN(C(=O)[C@@H](N)CCCCN)CC5)CCOCC4)c3Cl)c2n1,–
0.631 nM,> 10000 nM,3.98 nM,Cc1cc(C)c2cccc(OCc3c(Cl)ccc(S(=O)(=O)NC4(C(=O)N5CCC(CCCC[N+](C)(C)C)CC5)CCOCC4)c3Cl)c2n1,inhibition [6]: -0%; inhibition [7]: 6%; inhibition [8]: 23%
0.158 nM,> 10000 nM,2.51 nM,Cc1cc(C)c2cccc(OCc3c(Cl)ccc(S(=O)(=O)NC4(C(=O)N5CCC(CNCCC[N+](C)(C)C)CC5)CCOCC4)c3Cl)c2n1,–
0.0501 nM,> 10000 nM,2.51 nM,Cc1cc(C)c2cccc(OCc3c(Cl)ccc(S(=O)(=O)NC4(C(=O)N5CC[N+](C)(CCCCC[N+](C)(C)C)CC5)CCOCC4)c3Cl)c2n1,–
1 nM,> 10000 nM,1.58 nM,Cc1cc(C)c2cccc(OCc3c(Cl)ccc(S(=O)(=O)NC4(C(=O)N5CC[N+]6(CCN(C)CC6)CC5)CCOCC4)c3Cl)c2n1,–
0.1 nM,> 10000 nM,0.437 nM,Cc1cc(C)c2cccc(OCc3c(Cl)ccc(S(=O)(=O)NC4(C(=O)N5CCN(C(=O)CCCCN(C)C)CC5)CCOCC4)c3Cl)c2n1,–
0.2 nM,> 10000 nM,2.51 nM,Cc1cc(C)c2cccc(OCc3c(Cl)ccc(S(=O)(=O)NC4(C(=O)N5CCC(CNCC[N+](C)(C)C)CC5)CCOCC4)c3Cl)c2n1,–
0.0501 nM,> 10000 nM,0.724 nM,Cc1cc(C)c2cccc(OCc3c(Cl)ccc(S(=O)(=O)NC4(C(=O)N5CCN(C(=O)[C@@H](N)CCCN)CC5)CCOCC4)c3Cl)c2n1,–
0.0501 nM,> 10000 nM,0.123 nM,Cc1cc(C)c2cccc(OCc3c(Cl)ccc(S(=O)(=O)NC4(C(=O)N5CCN(C(=O)[C@@H](N)CCCN(C)C)CC5)CCOCC4)c3Cl)c2n1,–
0.0794 nM,> 10000 nM,0.479 nM,Cc1cc(C)c2cccc(OCc3c(Cl)ccc(S(=O)(=O)NC4(C(=O)N5CCN(C(=O)CCCCN)CC5)CCOCC4)c3Cl)c2n1,–
–,> 10000 nM,–,Cc1cc(C)c2cccc(OCc3c(Cl)ccc(S(=O)(=O)NC4(C(=O)N5CCN(C(=O)[C@@H](N)CCC[N+](C)(C)C)CC5)CCOCC4)c3Cl)c2n1 [FASITIBANT],inhibition (Cavia porcellus): Active
